Laboratory results reported in ChEMBL document CHEMBL1208768, “Synthesis, selective anti-Helicobacter pylori activity, and cytotoxicity of novel N-substituted-2-oxo-2H-1-benzopyran-3-carboxamides” (Bioorg Med Chem Lett, 2010).
Activity calls are given as the source filed them. The rule behind the calls is not given here.

Key:
[1] = system: Staphylococcus epidermidis; experiment: Antibacterial activity against Staphylococcus epidermidis after 18 to 22 hrs by broth microdilution method; type: functional
How it was run: (§1)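 Clinical respiratory-tract isolates from patients, subcultured for purity and identified conventionally. Broth microdilution per NCCLS in Mueller–Hinton II broth; each plate had growth controls (bacteria, no compound) and medium-only controls. Incubation 18–22 h at 35 °C. MIC taken as the lowest concentration giving complete growth inhibition by unaided eye.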

[2] = system: Escherichia coli; experiment: Antibacterial activity against Escherichia coli after 18 to 22 hrs by broth microdilution method; type: functional; how it was run: as §1
[3] = system: Staphylococcus aureus; experiment: Antibacterial activity against Staphylococcus aureus after 18 to 22 hrs by broth microdilution method; type: functional; how it was run: as §1
[4] = system: Proteus vulgaris; experiment: Antibacterial activity against Proteus vulgaris after 18 to 22 hrs by broth microdilution method; type: functional; how it was run: as §1
[5] = system: Staphylococcus haemolyticus; experiment: Antibacterial activity against Staphylococcus haemolyticus after 18 to 22 hrs by broth microdilution method; type: functional; how it was run: as §1
[6] = system: Klebsiella pneumoniae; experiment: Antibacterial activity against Klebsiella pneumoniae after 18 to 22 hrs by broth microdilution method; type: functional; how it was run: as §1
[7] = system: Klebsiella aerogenes; experiment: Antibacterial activity against Enterobacter aerogenes after 18 to 22 hrs by broth microdilution method; type: functional; how it was run: as §1
[8] = Solubility of the compound in DMSO at 0.0039 to 128 ug/mL; type: physicochemical
[9] = system: AGS; experiment: Antiinflammatory activity in human AGS cells assessed as inhibition of IL-8 production at 0.5 ug/mL after 24 hrs; type: functional, cell-based
How it was run: (§2)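 AGS gastric adenocarcinoma cells were grown in F-12K with 10% FBS. They were seeded at 1 × 10⁵/mL for 24 h, preincubated 1 h with compound at 5 or 0.5 µg/mL, then exposed to H. pylori.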

[10] = system: Staphylococcus hominis; experiment: Antibacterial activity against Staphylococcus hominis after 18 to 22 hrs by broth microdilution method; type: functional; how it was run: as §1
[11] = system: Pichia kudriavzevii; experiment: Antifungal activity against Candida krusei after 24 hrs by broth microdilution method; type: functional
How it was run: (§3)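 Candida isolates from respiratory-tract specimens, tested by NCCLS broth microdilution in Sabouraud dextrose broth. Serial compound dilutions inoculated to 10³/mL, with fungus-only and medium-only controls. Incubated 24 h at 37 °C. MIC was the lowest concentration with complete visible growth inhibition.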

[12] = system: Citrobacter freundii; experiment: Antibacterial activity against Citrobacter freundii after 18 to 22 hrs by broth microdilution method; type: functional; how it was run: as §1
[13] = system: Enterobacter; experiment: Antibacterial activity against Enterobacter after 18 to 22 hrs by broth microdilution method; type: functional; how it was run: as §1
[14] = system: Klebsiella oxytoca; experiment: Antibacterial activity against Klebsiella oxytoca after 18 to 22 hrs by broth microdilution method; type: functional; how it was run: as §1
[15] = system: [Candida] sake; experiment: Antifungal activity against Candida sake after 24 hrs by broth microdilution method; type: functional; conditions: Fermentozyma sake; how it was run: as §3
[16] = system: Candida albicans; experiment: Antifungal activity against Candida albicans after 24 hrs by broth microdilution method; type: functional; how it was run: as §3
[17] = system: AGS; experiment: Antiinflammatory activity in human AGS cells assessed as inhibition of IL-8 production at 5 ug/mL after 24 hrs; type: functional, cell-based; how it was run: as §2
[18] = system: Enterococcus faecalis; experiment: Antibacterial activity against Streptococcus faecalis after 18 to 22 hrs by broth microdilution method; type: functional; how it was run: as §1

Structure (SMILES) | MIC [1] [µg/mL] | MIC [2] [µg/mL] | MIC [3] [µg/mL] | MIC [4] [µg/mL] | MIC [5] [µg/mL] | MIC [6] [µg/mL] | MIC [7] [µg/mL] | solubility [8] | inhibition [9] | MIC [10] [µg/mL] | MIC [11] [µg/mL] | MIC [12] [µg/mL] | MIC [13] [µg/mL] | MIC [14] [µg/mL] | MIC [15] [µg/mL] | MIC [16] [µg/mL] | inhibition [17] | MIC [18] [µg/mL]
Cc1ccc2oc(=O)c(C(=O)Nc3ccc(C(=O)O)cc3)cc2c1 | > 128 | > 128 | > 128 | > 128 | > 128 | > 128 | > 128 | Insoluble | inactive | > 128 | > 128 | > 128 | > 128 | > 128 | > 128 | > 128 | inactive | > 128
CCOC(=O)c1ccc(NC(=O)c2cc3ccc(OC)cc3oc2=O)cc1 | > 128 | > 128 | > 128 | > 128 | > 128 | > 128 | > 128 | Insoluble | inactive | > 128 | > 128 | > 128 | > 128 | > 128 | > 128 | > 128 | inactive | > 128
CCOC(=O)c1ccc(NC(=O)c2cc3cc([N+](=O)[O-])ccc3oc2=O)cc1 | > 128 | > 128 | > 128 | > 128 | > 128 | > 128 | > 128 | Insoluble | inactive | > 128 | > 128 | > 128 | > 128 | > 128 | > 128 | > 128 | inactive | > 128
